AI-2 QS modul: Vibrio harveyi AI-2 quorum sensing modulators, primary screen, JMH597 strain, luminescence/OD600 ratio; 300,000 tested, 0.4% active; activity change, % at 7.5 µM; Vibrio harveyi JMH597 AI-2 luminescence/OD600 ratio, 9 h; active compounds read low; strain lacks LuxN and CqsS sensors; 0 = neutral-control median; AID 2094, 2009; in the data active = activity change below about -75%, passing the limit was not always enough; inconclusive = no clear call, values can overlap the other calls;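 note: luminescence divided by OD600 gain over 9 h not by final OD600 alone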
T cruzi repl: inhibitors of intracellular T. cruzi growth, primary screen, luminescence, NIH3T3 host cells; 300,000 tested, 1.4% active; inhibition, % (concentration not given with the values); T. cruzi beta-gal in NIH3T3, 90 h;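 active = mean inhibition across valid replicates above about 55%, limit read from the data; inconclusive = mean below that limit but half or more replicates reach it; inactive = mean below it, under half of replicates reach it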;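 note: signal also drops with host cell toxicity which is not excluded here; 0% = plate median of DMSO wells and 100% = zero luminescence signal; higher percent means less beta-gal luminescence so fewer parasites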
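System – NIH/3T3 host cells with β-galactosidase reporter T. cruzi · Doses – single 50 nL compound addition per well in DMSO · Reagent – 5000 T. cruzi trypomastigotes/well · Medium – Low-serum DMEM with 2% FBS · Timing – ≥90 h infection period, 3 h prior cell attachment · Evaluation – parasite load inhibition, % · Technique – GalScreen luminescence, 60 min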
HDAC3 inhib: HDAC3 deacetylase inhibitors, primary screen, biochemical, fluorescence, cell-free homogeneous. Histone deacetylase 3 (Homo sapiens), O15379. recombinant HDAC3, fluorogenic peptide/trypsin coupled. inhibition, % at 8.3 µM. 320,000 tested, 0.15% active; in the data active = inhibition above about 26%, passing the limit was not always enough; inconclusive = no clear call, values can overlap the other calls
Target sequence (O15379 whole entry, looked up): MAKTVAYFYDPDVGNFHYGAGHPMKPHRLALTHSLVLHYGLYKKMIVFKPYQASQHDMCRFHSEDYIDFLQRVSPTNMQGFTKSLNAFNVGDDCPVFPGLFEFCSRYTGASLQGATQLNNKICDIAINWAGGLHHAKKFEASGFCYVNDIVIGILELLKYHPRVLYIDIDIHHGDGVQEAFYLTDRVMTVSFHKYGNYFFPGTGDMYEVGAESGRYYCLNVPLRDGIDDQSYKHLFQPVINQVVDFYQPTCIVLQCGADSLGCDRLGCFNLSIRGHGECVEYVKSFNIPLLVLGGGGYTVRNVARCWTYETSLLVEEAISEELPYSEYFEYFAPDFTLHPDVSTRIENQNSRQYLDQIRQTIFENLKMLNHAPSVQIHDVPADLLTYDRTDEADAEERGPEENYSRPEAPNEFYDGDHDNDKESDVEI
Efflux pump inh: inhibitors of Candida efflux pumps in yeast, primary screen, S. cerevisiae, Nile Red, multiplex | AID 485275, 2010 | 330,000 tested, 0.44% active | inhibition, % at 10 µM | S. cerevisiae Candida pump triplex;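 active = plate passing quality check with inhibition over a set limit, or well fluorescence over plate mean plus 4 SD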;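 note: Nile Red retained in pooled yeast measured as flow cytometry median fluorescence; 0% = buffer negative control and 100% = Enniatin B positive control; higher means more Nile Red kept so more efflux inhibition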
PolyA inhibitor: polyadenylation inhibitors in yeast reporter cells, primary screen, luminescence, S. cerevisiae; AID 1875, 2009; 300,000 tested, 0.02% active; activity score, % at 12 µM; S. cerevisiae SKY197-pL101 polyadenylation reporter, beta-gal luminescence; efflux-impaired pdr1/pdr3 knockout yeast; score 100 = 6 SD above DMSO;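 active = lowest replicate activity score at least 50, where 100 means six control SD above control mean; inconclusive = lowest score under 50 but half or more replicates reach 50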;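 note: yeast exposed to compound for 9 h at 30 °C; higher score means more reporter readthrough which indicates perturbed polyadenylation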
Yeast cmpd fluor: flagged as fluorescent in efflux inhibitor counter-screen | shares compounds with Efflux pump inh | S. cerevisiae AD/pABC3, compound fluorescence, flow cytometry | fluorescence ratio to DMSO, % at 10 µM | 1,700 tested, 4% active | AID 588517;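 active = fluorescence ratio to DMSO above its plate's cutoff, the plate mean ratio plus 5 SD, cut at about 210% in these data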;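 note: unstained yeast with no Nile Red so the signal is compound autofluorescence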
Mdr1 pump inh: inhibitors of Candida albicans Mdr1 efflux, confirmation, flow cytometry, singleplex, Cherry Pick1 set; shares compounds with Efflux pump inh; S. cerevisiae AD/CaMDR1, Nile Red efflux; inhibition, % at 10 µM; 1,700 tested, 1% active; in the data active = inhibition above about 26%;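 note: 0% = DMSO vehicle and 100% = reference inhibitor; higher means more Nile Red retained so more efflux inhibition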
CaCdr2 efflux inh: inhibitors of Candida albicans Cdr2 efflux pump, confirmation, S. cerevisiae AD/CaCDR2, flow cytometry, cherry pick 1, singleplex; shares compounds with Efflux pump inh; Nile Red retention; Nile Red retention ratio vs DMSO, % at 10 µM; 1,700 tested, 4% active; AID 588520, 2011; in the data active = Nile Red retention ratio vs DMSO above about 190%;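 note: higher ratio means more blocking of Cdr2 efflux of the dye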
CaCdr1 efflux inh: inhibitors of Candida albicans Cdr1 efflux pump, confirmation, S. cerevisiae AD/CaCDR1, flow cytometry, cherry pick 1, singleplex; Nile Red efflux; inhibition, % at 10 µM; shares compounds with Efflux pump inh; AID 588522, 2011; 1,700 tested, 1% active;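 active = inhibition above the screen-wide mean plus twice its standard deviation, cut at about 32% in these data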
* = called active by the depositor; ? = inconclusive; / = no result shown. Rows were chosen to be rich in hits. Some 2.2% of all compounds tested hit in one or more screens of this group.

SMILES	AI-2 QS modul	T cruzi repl	HDAC3 inhib	Efflux pump inh	PolyA inhibitor	Yeast cmpd fluor	Mdr1 pump inh	CaCdr2 efflux inh	CaCdr1 efflux inh
c1cc2c3c(cccc3c1)NC1(CCCCCC1)N2	11	8	-7	0	-11	/	/	/	/
N#Cc1ccc(Oc2ccc(NC(=O)C3CC=CCC3C(=O)O)cc2)cc1 (configuration not stated)	17	-7	-2	0	18	/	/	/	/
CC[n+]1c(/C=C(\C)Nc2ccccc2)sc2ccccc21	/	/	?	0	/	/	/	/	/
CC(C)(C)c1ccc(C(=O)C2CCCN(C(=O)CCn3cncn3)C2)cc1 (configuration not stated)	3	7	5	0	10	/	/	/	/
O=C(CCCN1C(=O)/C(=C/c2ccccc2Cl)SC1=S)NNC(=O)c1ccc(Cl)cc1	-10	-2	-8	0.6*	-1	98	0	100	0
Cc1ccc([N+](=O)[O-])cc1NC(=O)CN(C(=O)c1ccccc1Cl)C1CCCCC1	22	12	/	0	10	/	/	/	/
CCCCC(=O)Nc1nnc(CCc2ccccc2)s1	17	-10	-5	0	-7	/	/	/	/
CCOc1ccc(S(=O)(=O)N2CCN(C(=O)c3ccncc3)CC2)cc1	31	-9	-1	7.4*	-1	89	0	91	0
CN(CCN1CCOCC1)C(=O)c1cc(COc2ccc(F)c(F)c2)on1	14	-16	-4	1	-9	/	/	/	/
Cc1cc(C(=O)NNS(=O)(=O)c2ccc(C(C)(C)C)cc2)nn1C(C)(C)C	2	3	4	0.6*	-2	101	0	108	0
COC(=O)c1ccc(S(=O)(=O)NCc2ccc(OC)cc2)n1C	21	-13	3	2.5*	19	102	0	98	0
COc1ccc(C(=O)C2CCCN(Cc3c(F)ccc(F)c3F)C2)c(OC)c1 (configuration not stated)	10	21	12	0	-3	/	/	/	/
Oc1c(Cl)cc(Cl)c2cccnc12	?	43	/	/	-3	/	/	/	/
Nc1nonc1-n1nnc(C(=O)N/N=C/c2ccccc2Cl)c1COc1ccc(F)cc1	5	13	8	0	-14	76	0	93	0
CN(C)C(=O)CSc1nc2ccc(N3C(=O)c4ccccc4C3=O)cc2s1	15	-11	4	0.7*	8	90	0	100	0
O=C(C1CCCCC1)N1CCCC(c2nc(-c3ccc(F)cc3)no2)C1 (configuration not stated)	30	9	4	8.2*	-7	104	0	112	0
O=C1C2C3C=CC(C4CC34)C2C(=O)N1Cc1ccccc1 (configuration not stated)	-8	-8	0	0.9*	12	91	0	94	0
O=c1cc(COc2ccc(Cl)c(Cl)c2)nc2sccn12	8	17	-3	0.9*	-9	124	0	114	0
CC(=O)OCCn1c2nc(=O)[nH]c(=O)c-2nc2cc(C)c(C)cc21	-29	0	3	0.7*	-14	121	0	137	1
Cc1ccc(S(=O)(=O)N2CCCC2CNC(=O)C(=O)NCCN2CCOCC2)cc1 (configuration not stated)	8	-9	2	0	-7	/	/	/	/
CCOC(=O)c1c(NC(=O)c2ccn(CC)n2)sc2c1CCC2	4	35	-2	0.4*	-27	98	0	98	0
O=C(N/N=C\c1ccc(-c2ccc([N+](=O)[O-])cc2)o1)c1ccc2c(c1)OCO2	24	33	0	0	7	/	/	/	/
O=C(CNc1cccc2ccccc12)N/N=C/c1ccc[nH]1	-32	-17	-3	0	-8	/	/	/	/
O=C1CCN(Cc2ccc(Cl)cc2)N1	31	3	-12	2.1*	?	98	0	90	0
O=C(O)C1CC=CCC1C(=O)Nc1ccc(N2CCN(Cc3ccccc3)CC2)cc1 (configuration not stated)	-5	8	0	11*	24	92	0	95	0
SMILES	AI-2 QS modul	T cruzi repl	HDAC3 inhib	Efflux pump inh	PolyA inhibitor	Yeast cmpd fluor	Mdr1 pump inh	CaCdr2 efflux inh	CaCdr1 efflux inh
CCOC(=O)N1CCN(CC(O)COc2ccc(C)c(C)c2)CC1 (configuration not stated)	12	3	-4	0	0	/	/	/	/
CN(C)c1ccc(P(=O)(Nc2ccccc2)N2CCOCC2)c(NC(=O)c2cccs2)c1 (configuration not stated)	18	25	9	0	-13	/	/	/	/
O=C(COc1ccc(Cl)cc1Cl)NN1C(=O)/C(=C\c2ccc(Cl)cc2)SC1=S	9	-8	1	0	-10	99	0	107	0
COCCNC(=S)N1CCc2cc(OC)c(OC)cc2C1COc1ccc(C(C)C)cc1 (configuration not stated)	-19	24	-7	6.8*	8	115	0	112	0
CN(C(=O)CSc1ncccn1)C1CCS(=O)(=O)C1 (configuration not stated)	22	-4	-8	5.3*	0	112	0	117	0
Cc1ccc(-c2c3c([nH]c(=S)c2C#N)CCCC3)o1	17	-16	-12	0.6*	-11	108	0	137	0
CCOC(=O)c1c(-c2ccc(-c3ccccc3)cc2)csc1NC(=O)CNCCN(C)C	6	47	13	2.6*	-7	116	0	108	0
O=C(NNc1cc(N2CCCC2)nc(N2CCCC2)n1)c1ccc([N+](=O)[O-])cc1	28	26	0	0.7*	-19	116	1	116	0
Cc1ccc(-n2c(C)cc(/C([O-])=C(/C(=S)Nc3ccc(F)c(Cl)c3)[n+]3ccccc3)c2C)cc1	11	29	2	0.9*	-11	101	0	94	0
COc1ccc(C(=O)CC(c2ccccc2)S(=O)(=O)c2ccc(C)cc2)cc1 (configuration not stated)	14	1	4	0	15	/	/	/	/
O=C(C1CCCO1)N1CCN(S(=O)(=O)c2ccc(Cl)cc2)CC1 (configuration not stated)	5	2	3	0	-5	/	/	/	/
